# According to PubChem BioAssay:
# Active and inactive are the calls of the source.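 How the source made its calls, unless noted: active means fluorescence slope higher than the sample average by over 3 SD (cut at about -0.22 in these data, passing the limit was not always enough); inactive means the rest.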
# Columns and labels:
# [1] = inhibitors of TNFa-induced NFkB p65 translocation, primary screen, imaging, HUVEC, MLSMR starter and 10KST1 sets (AID 438;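 active means inhibition above 20% together with a positive visual image hit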;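 further: compound added about 3h40 before a 20 min TNFalpha stimulation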;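 on inhibition: signal is the nuclear over cytoplasmic p65 intensity ratio per well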); details: HUVEC TNFa-induced p65 nuclear translocation; cell count: measured here: nuclei count (cytotoxicity indicator), at 2.08 µM; inhibition: at 2 µM, stronger effect = higher value, 0% TNFa-plus-vehicle, 100% no-TNFa wells
# [2] = inhibitors of E-selectin induction by TNFa, primary screen, imaging, HUVEC, immunofluorescence, MLSMR starter and 10KST1 sets (AID 487;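 active means visually confirmed hit in the image check and inhibition above 20%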;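 on inhibition: signal is fraction of cell area covered by stained E-selectin grains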;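 on nuclei count: 100% = median nuclei count of all wells on the same plate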); details: HUVEC TNFalpha-induced E-selectin immunofluorescence imaging, at 2 µM; inhibition: stronger effect = higher value; nuclei count: measured here: cell number, toxicity
# [3] = DUSP6 inhibitors restoring Erk phosphorylation by chemical complementation, primary imaging in DUSP6-transfected HeLa (AID 609;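 active means compounds giving at least 50% inhibition in the cell-based MKP-3 phosphatase rescue imaging test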;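 on inhibition: phospho-Erk level distribution per well compared with pooled transfected vehicle control wells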); details: HeLa MKP-3 transfected, phospho-Erk imaging KS statistic, at 10 µM, cells stimulated with TPA for 15 min
# [4] = target: Dual specificity protein phosphatase 6 (Homo sapiens) (UniProt Q16828); test: as above; details: HeLa MKP-3 transfected, phospho-Erk imaging KS statistic; at 10 µM; stronger effect = higher value; cells stimulated with TPA for 15 min
# [5] = target: Voltage-gated potassium channel subunit beta-2 (Rattus norvegicus) (UniProt P62483); test: KvBeta enzyme negative modulators, primary screen, biochemical, NADPH fluorescence (AID 622); details: recombinant KvBeta, 4-cyanobenzaldehyde reduction, at 10 µM, stronger effect = higher value;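 further: slope of raw intensity against log time taken from 70 to 1610 s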
# [6] = target: Voltage-gated potassium channel subunit beta-2 (Rattus norvegicus) (UniProt P62483); test: KvBeta positive modulators, primary screen, biochemical, NADPH fluorescence (AID 623;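 active means NADPH fluorescence slope more negative than the mean of all samples by about 3 SD, 99.7% confidence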;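 further: fluorescence intensity change per second fitted from 20 to 320 s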); details: Recombinant KvBeta, NADPH fluorescence decrease slope, 10 min; at 10 µM; stronger effect = lower value
# [7] = target: Muscarinic acetylcholine receptor M4 (Homo sapiens) (UniProt P08173); test: compounds altering M4/GIRK thallium flux, either direction, primary screen, M4 allosteric agonist project, cell-based, HEK293 M4/GIRK, BTC-AM (AID 625;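 active means fluorescence slope after compound addition differing from the mean of all tested samples at 99.7% confidence, mostly higher but some lower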;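 further: thallium influx through GIRK channels coupled to M4 in HEK293 cells with BTC-AM dye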); details: at 10 µM, actives lie on both sides
# Summary of the method: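 Material – HEK293 cells with M4 receptor and GIRK channels · Buffer or medium – pH 7.3 thallium assay buffer · Doses – one dose, 10 µM final · Timing – cells overnight at 37 °C, BTC-AM loading 1 h, reads 2 min total · Measured by – kinetic fluorescence with BTC-AM dye · Controls – carbachol and DMSO controls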
# [8] = inhibitors of larval lipid processing in zebrafish, primary screen, whole organism, PED6 fluorescence, gall bladder and intestine (AID 686;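 active means a full or partial loss of lipid-probe fluorescence in the fish gall bladder, intestine or both, judged by eye; inactive means no fluorescence loss, or compound toxic to the fish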;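 further: larvae 5 to 7 days old with five fish per well; signal comes from phospholipase A2 cleavage of quenched PED6 carried via bile; overnight exposure to compound and PED6 before scoring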); details: Zebrafish larvae PED6 lipid processing, fluorescence scoring; screened at 20 µM (by protocol)
# Summary of the method: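 system = live zebrafish larvae aged 5-7 days, whole organism | probe or stimulus = ingested quenched lipid PED6 at 100 nM | doses = 20 µM single dose | timing = overnight exposure | detection = fluorescence microscopy with visual scoring of gall bladder and intestine | read-out = visual per-well fluorescence inhibition score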
# [9] = inhibitors of Chlamydomonas gravitaxis, primary screen, whole organism, Chlamydomonas reinhardtii, WT vs cilia-less mutant, absorbance, 96-well (AID 463189;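 active means inhibition at or above 50% relative to wild type and mutant plate controls; inactive means inhibition below 50%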;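 further: 0% = wild type cc124 cells in DMSO and 100% = ciliumless bld1 mutant cells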); details: OD600 absorbance, 2 days, at 10 µM, stronger effect = higher value
# [10] = measured here: cell density z-score
# [11] = measured here: nuclear c-Myc green intensity z-score
# [12] = measured here: nuclear pErk red intensity z-score, stronger effect = higher value
# Chain of Voltage-gated potassium channel subunit beta-2 (Rattus norvegicus) (P62483 whole entry, looked up): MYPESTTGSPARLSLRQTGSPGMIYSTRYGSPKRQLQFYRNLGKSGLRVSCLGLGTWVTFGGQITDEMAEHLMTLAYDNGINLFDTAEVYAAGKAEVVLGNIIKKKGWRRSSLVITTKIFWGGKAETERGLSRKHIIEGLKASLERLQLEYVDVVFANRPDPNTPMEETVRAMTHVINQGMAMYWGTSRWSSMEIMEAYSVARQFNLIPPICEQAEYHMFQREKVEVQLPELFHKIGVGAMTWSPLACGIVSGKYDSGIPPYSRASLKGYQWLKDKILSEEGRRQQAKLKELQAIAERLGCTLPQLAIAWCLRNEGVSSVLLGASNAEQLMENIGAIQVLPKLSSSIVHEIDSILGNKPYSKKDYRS
# Chain of Muscarinic acetylcholine receptor M4 (Homo sapiens) (P08173 whole entry, looked up): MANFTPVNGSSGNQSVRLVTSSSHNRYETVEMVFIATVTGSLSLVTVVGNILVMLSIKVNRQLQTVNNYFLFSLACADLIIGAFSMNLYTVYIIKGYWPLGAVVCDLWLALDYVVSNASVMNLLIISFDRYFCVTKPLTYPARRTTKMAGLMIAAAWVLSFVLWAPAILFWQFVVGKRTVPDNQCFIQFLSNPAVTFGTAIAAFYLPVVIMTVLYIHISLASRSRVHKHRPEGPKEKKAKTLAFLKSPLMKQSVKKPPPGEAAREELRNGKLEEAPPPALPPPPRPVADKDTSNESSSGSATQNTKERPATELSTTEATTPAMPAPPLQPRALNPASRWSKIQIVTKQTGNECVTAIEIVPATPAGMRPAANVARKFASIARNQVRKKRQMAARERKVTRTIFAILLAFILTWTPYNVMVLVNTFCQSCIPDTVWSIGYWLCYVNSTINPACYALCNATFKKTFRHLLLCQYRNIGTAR
# Chain of Dual specificity protein phosphatase 6 (Homo sapiens) (Q16828 whole entry, looked up): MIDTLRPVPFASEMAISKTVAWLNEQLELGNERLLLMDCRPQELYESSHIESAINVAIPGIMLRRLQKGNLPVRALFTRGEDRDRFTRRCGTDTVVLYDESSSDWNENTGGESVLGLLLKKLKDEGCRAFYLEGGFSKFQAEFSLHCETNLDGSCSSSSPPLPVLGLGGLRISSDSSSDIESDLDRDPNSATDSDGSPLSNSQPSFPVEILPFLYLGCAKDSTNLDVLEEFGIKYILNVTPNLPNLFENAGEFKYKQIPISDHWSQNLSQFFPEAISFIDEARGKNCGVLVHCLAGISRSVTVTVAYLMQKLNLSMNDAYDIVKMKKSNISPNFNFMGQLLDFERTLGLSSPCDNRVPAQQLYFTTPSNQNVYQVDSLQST
SMILES,cell count [1],inhibition [1],inhibition [2],nuclei count [2],"z-score [3, 10]","z-score [3, 11]","z-score [3, 12]",inhibition [4],fluorescence slope [5],NADPH fluorescence slope [6],fluorescence slope [7],outcome [8],inhibition [9]
Cc1cc(=O)oc2c(CN3CCCCC3)c(O)c(Cl)cc12,703,-7.3% (inactive),-40.4% (inactive),146%,0.085,0.889,-2.46,7.83% (inactive),-0.0387 (inactive),-0.000132 (inactive),0.0046 (inactive),inactive,15.8% (inactive)
CCCCCSc1nc(C)c(CC(=O)O)c(=O)[nH]1,400,-8.8% (inactive),-27.1% (inactive),114%,0.718,-0.507,-1.88,1.04% (inactive),-0.477 (inactive),-5.1e-06 (inactive),0.00563 (inactive),inactive,34.5% (inactive)
Nc1c2c(nc3ccccc13)N(C1CCCCC1)CC2,670,21.3% (inactive),7.4% (inactive),98.7%,-0.086,0.000792,-0.245,-15.1% (inactive),-0.46 (inactive),-2.9e-05 (inactive),0.00444 (inactive),inactive,62.2% (active)
CCOC(=O)c1[nH]c2ccc(F)cc2c1NC(=O)CCN1CCSCC1,617,-1.1% (inactive),-124% (inactive),130%,-0.422,0.0168,1.05,1.42% (inactive),-0.455 (inactive),-0.000125 (inactive),0.00431 (inactive),inactive,-7.59% (inactive)
CCCCCOC(=O)C(C)c1c(C)[nH]c(=S)[nH]c1=O (stereo not drawn),628,-1.4% (inactive),-25.9% (inactive),158%,-0.614,-0.028,2.51,1.04% (inactive),-0.47 (inactive),-8.1e-05 (inactive),0.00582 (inactive),inactive,-3.91% (inactive)
N#Cc1nc(COc2ccccc2)oc1N1CCCC1,463,-4.6% (inactive),-281% (inactive),164%,-0.447,1.68,0.969,4.37% (inactive),-0.42 (inactive),-4.6e-05 (inactive),0.00421 (inactive),inactive,-0.28% (inactive)
CC(=O)c1cccc(N=C2NC(=O)C(CO)(CO)S2)c1,634,1.6% (inactive),-12.3% (inactive),118%,-2.29,1.22,0.157,-2.09% (inactive),-0.441 (inactive),-4.4e-05 (inactive),0.00557 (inactive),inactive,-10% (inactive)
COc1cc(=O)[nH]c(=O)n1CC(=O)c1ccccc1,719,-7.7% (inactive),-4.5% (inactive),160%,-0.792,1.02,1.07,-2.09% (inactive),-0.452 (inactive),-3.7e-05 (inactive),0.00585 (inactive),inactive,-0.879% (inactive)
CCCCCOC(=O)Cc1c(C)nc(-c2ccccc2)[nH]c1=O,373,-0.5% (inactive),-157% (inactive),157%,1.82,-0.595,-0.463,30.7% (inactive),-0.474 (inactive),-7.9e-05 (inactive),0.00469 (inactive),inactive,32% (inactive)
Cn1c(OCc2cccnc2)nc2c1c(=O)n(Cc1ccccc1)c(=O)n2C,719,-11.2% (inactive),-145% (inactive),176%,1.38,-0.255,-1.04,25.8% (inactive),-0.489 (inactive),-5.3e-05 (inactive),0.00844 (inactive),inactive,21.1% (inactive)
COn1c(SC2CCCCC2)nc2ccccc2c1=O,587,-3.1% (inactive),-35.7% (inactive),160%,0.823,0.448,-1.08,-7.28% (inactive),-0.48 (inactive),-7.1e-05 (inactive),0.00976 (inactive),inactive,0.873% (inactive)
CN(CCOC(=O)c1ccc2c(c1)OCCO2)Cc1ccccc1,661,-16.5% (inactive),-9.5% (inactive),184%,0.691,-0.671,1.4,5.35% (inactive),-0.472 (inactive),-0.000111 (inactive),0.00763 (inactive),inactive,69.7% (active)
COc1ccc2nc(/N=C(\N)NC(=O)C(C)(C)C)nc(C)c2c1,503,-6.3% (inactive),-18.6% (inactive),184%,0.367,-0.163,-0.285,9.91% (inactive),-0.361 (inactive),-3e-05 (inactive),0.00616 (inactive),inactive; toxic,2.17% (inactive)
c1ccc2c(c1)CCOC2CNCCCN1CCCCC1 (stereo not drawn),701,-5.5% (inactive),-141% (inactive),172%,-0.992,1.14,-0.201,1.98% (inactive),-0.473 (inactive),-6.5e-05 (inactive),0.00496 (inactive),inactive,-4.57% (inactive)
CC(C)COC(=O)CCNc1n[nH]c(=O)[nH]c1=O,622,-4.8% (inactive),-26.4% (inactive),174%,0.623,-0.835,-0.389,-11.5% (inactive),-0.505 (inactive),-4.2e-05 (inactive),0.00627 (inactive),inactive,-4.85% (inactive)
O=C1c2ccccc2-c2onc3ccc(NCc4ccco4)c1c23,705,-2.6% (inactive),-23.9% (inactive),118%,0.599,-0.783,0.692,10.9% (inactive),-0.14 (inactive),1.2e-05 (inactive),0.000102 (inactive),active; no signal in gallbladder and intestine,-2.14% (inactive)
COc1ccccc1NC(=O)CSc1nnc(-c2ccc(NC(C)=O)cc2)n1C,661,-6% (inactive),-36.2% (inactive),198%,-0.0402,-0.306,0.506,12.8% (inactive),-0.46 (inactive),-0.000106 (inactive),0.00538 (inactive),inactive,-1.17% (inactive)
Cc1nnc2n(C3CCCCC3)c(=O)c3c4c(sc3n12)COC(C)(C)C4,471,-0.7% (inactive),-19% (inactive),96.4%,-2.3,1.13,-0.467,-3.97% (inactive),-0.389 (inactive),7.7e-06 (inactive),0.00567 (inactive),inactive,11.1% (inactive)
CCCC(=O)N1CCc2[nH]c3ccccc3c2C1,502,4.2% (inactive),1.1% (inactive),167%,0.76,0.615,-0.975,-5.62% (inactive),-0.485 (inactive),-2.8e-05 (inactive),0.0054 (inactive),inactive,-3.97% (inactive)
CCOC(=O)CNS(=O)(=O)c1cc(-c2n[nH]c(=O)c3ccccc23)ccc1C,550,-12.6% (inactive),-67% (inactive),151%,2.42,0.186,0.634,20.2% (inactive),-0.47 (inactive),-0.000102 (inactive),0.00467 (inactive),inactive,2.8% (inactive)
COc1ccc(C2NC(=O)NC(O)(C(F)(F)F)C2C(=O)c2ccc(F)cc2)cc1 (stereo not drawn),632,6.6% (inactive),-68.3% (inactive),159%,-1.22,1.16,0.887,-0.674% (inactive),-0.479 (inactive),-5.2e-05 (inactive),0.00666 (inactive),inactive,-6.15% (inactive)
